For this data set, the system named is MS2 coat protein. Nature of the data set: apparent Kd, MS2 coat protein; higher = weaker binding; RNA-MaP array; FMN 200 µM where present. The essentials: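 Two titrations, one without ligand and one with constant ligand, were run with SNAP-549-labelled MS2 coat protein from 0.7 or 1.5 nM, doubling to 3 µM. The targets were designs transcribed by stalled E. coli RNA polymerase on Illumina sequencing-chip clusters, in 100 mM Tris-HCl pH 7.5, 80 mM KCl, 4 mM MgCl2, BSA, DTT, yeast tRNA and Tween-20. The apparent Kd is the median of filtered per-cluster binding-curve fits, with green signal normalised to red-channel RNA signal and control-cluster median Fmax.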

Setting [1] is: designed as: OFF switch for flavin mononucleotide, no ligand.
Where [2] appears, read: ligand present: flavin mononucleotide, designed as: OFF switch for flavin mononucleotide.
The mark [3] stands for this setting: designed as: ON switch for flavin mononucleotide, no ligand.
The mark [4] stands for this setting: ligand present: flavin mononucleotide, designed as: ON switch for flavin mononucleotide.

Regarding “AGUUUACAUGAGGAUCACCCAUGUGAGGAUAUGGUUUCGCUGGCCGUAGCCAGUGGAACCAGAAGGCGCAUGAU”, the “apparent Kd” value is, setting by setting: under setting [1], 76 nM; under setting [2], 349 nM.
For “GGGUACGUCGGAGGAUAUCAUGUAAAUACAUGAGGAUCACCCAUGUCGAUGGAGACAUCGGAGAUUGAGAAGGCCGAUGUACCG”, the “apparent Kd” value is 192 nM under setting [3] and 8.89 nM under setting [4].
For the sequence “ACAUGAGGAUCACCCAUGUUAUCAGGGACUUCAAUUAUUUGUAGAAGGCUGUUUUCUUGUAAGUCAGAGGAUAUACAAUUAAAU”, the “apparent Kd” value under setting [1] is 11.9 nM and the “apparent Kd” value under setting [2] is 14.3 nM.
“CCUCCACAUGAGGAUCACCCAUGUCACACUCCGUCAGGAUAUAGCCUGCAUCCGCUGUGGCUAGAAGGGACUGCUG”: the “apparent Kd” value was 332 nM under setting [3] and 303 nM under setting [4].
With “GGACGACCCAUUAACAUGAGGAUCACCCAUGUCAAAAGACAUGAGGAUAUGGUACCUAAUUGGUACCAGAAGGCAUGGUCGUCC”, the “apparent Kd” value under setting [3] turned out to be 1470 nM and the “apparent Kd” value under setting [4] was 107 nM.
For “GCGUUGAACGAGAAGGCCAAUACAUGAGGAUCACCCAUGUUAAGAUGUUUUGGAGGAUAUCGAUCGUCGUCUCAUGAGCAACGC”, the “apparent Kd” value is, setting by setting: under setting [1], 5.3 nM; under setting [2], 6.24 nM.
Take “AAACCGUGUGGAGGAUAUGCAGUUGAGGUGAGGUAGCAACUCUAUACGACAGCAGAAGGCCACAUGAGGAUCACCCAUGUAGGU”: the “apparent Kd” value by setting is: under setting [1], 489 nM; under setting [2], 158 nM.
For “AAUAAACACACAGGAUAUAGCAUCGUCGUUAUGAACUUAAUGACGACGAUGCUAGAAGGGUGAACACAUGAGGAUCACCCAUGU”, the “apparent Kd” value reads like this: under setting [3], 211 nM; under setting [4], 35.6 nM.
Take “AGAAAACAUGAGGAUCACCCAUGUGAGGAUAUCGAUGUCCAAGGCCGGGUGCGGGACUCGAGAAGGCACUUGGA”: the “apparent Kd” value is, setting by setting: under setting [1], 76.9 nM; under setting [2], 32.3 nM.
For the sequence “AAUAAACUCACAGGAUAUAGCAGAGGUCGCCUGAACUUACAGGCGACGAUGCUAGAAGGGUGACCACAUGAGGAUCACCCAUGU”, the “apparent Kd” value was 825 nM under setting [3] and 136 nM under setting [4].
With “UGUGCUAUGUAGAAGGCAGAUCUGAUUCAGAUCUGAGGAUAUACAUGAGGAUCACCCAUGUUAUGCACCAGCACGAGAGUGCAU”, the “apparent Kd” value runs as follows: under setting [1], 17.7 nM; under setting [2], 91.8 nM.
With “ACCUCACAUGAGGAUCACCCAUGUCAGGAUAUACAAACCGUGUAAAGACACGGUCGUAGUAGAAGGGACUAUGG”, the “apparent Kd” value was determined as 68 nM under setting [1] and 18.7 nM under setting [2].
On to “CGGUACACAGGAUAUAACGUCUGCAACAUGAGGAUCACCCAUGUUGUCCAAACGUUGCGGUUAGAAGGGUGGGCGC”, for which the “apparent Kd” value came to 30.7 nM under setting [1] and 70.8 nM under setting [2].
Taken in the same sequence, the figures for “AAAAAACAUGAGGAUCACCCAUGUCAGGAUAUGAAAAAAAAAAAAAAAAAAAAAAAAAUCAGAAGGGACAAAAA” were 66.4 nM and 36.1 nM.
Turning to “UAUUCGUUCUAGAAGGUGCAUUUGUUAAACAUGCAAGGAUAUAGACAUGAGGAUCACCCAUGUCUAUGAGACAUCGGCCUCCUU”, the “apparent Kd” value runs as follows: under setting [1], 7.15 nM; under setting [2], 24.9 nM.
As to “AAUGUGUGUCGAGGAUAUAUAACAUGACAACAAACACAUACAUGAGGAUCACCCAUGUCCCAUGUAUAGAAGGCGAUAUAUAUA”, the “apparent Kd” value under setting [3] worked out at 310 nM and the “apparent Kd” value under setting [4] amounted to 1120 nM.
Consider “CACAACCAGGGAGGAUAUACAUGAGGAUCACCCAUGUUCGGCUCCCAUGCAGGAUGCCGUCCCGUGUAGAAGGCCCAGCGAUAG”, for which the “apparent Kd” value is, setting by setting: under setting [1], 9.91 nM; under setting [2], 32.2 nM.
Consider “GAUCUACAUGAGGAUCACCCAUGUAAGGAUAUCGUCACUGGAGCUUCGGCUCCAGUGACGAGAAGGUACAAUUA”, for which the “apparent Kd” value is 28.8 nM under setting [1] and 32.1 nM under setting [2].
Taken in the same sequence, the figures for “CUGUAGUGAGGAUAUUAUUUGCAAGCCCUAGACGGCGCGAAUGAGAAGGUACAUGAGGAUCACCCAUGUGGUUG” were 126 nM and 297 nM.
For the sequence “GUCAGCUCGUGAGGAUAUACAACACUGCUUCGGCAGUGAAUUAAGAUCACAUGAGGAUCACCCAUGUAGAAGGCACGAGCUGAU”, the “apparent Kd” value runs as follows: under setting [1], 17 nM; under setting [2], 325 nM.
The matching figures for “CCGGAAAUGCAGGAUAUCGUAUCGGAAACGAUACGAGAAGGGUAUACAUGAGGAUCACCCAUGUGUCCUACCGG”: 22.6 nM and 21.4 nM.
On to “CUCAUGUGAGGAUAUCAGUAGUAAAAAAAUAAAAUUACUACUGAGAAGGCACAUGAGGAUCACCCAUGUGCAAA”, for which the “apparent Kd” value was found to be 95.9 nM under setting [1] and 105 nM under setting [2].
“AUAUUGUGAGGAUAUCCAAUAUAUGACAUGAGGAUCACCCAUGUUUCCACUCGUACCUCCGGAGAAGGCACAUUUU”: the “apparent Kd” value runs as follows: under setting [1], 27 nM; under setting [2], 24 nM.
As to “CUGCUGGAGCUUUGCUUUAGUCGUACAUGAGGAUCACCCAUGUAGGAUAUGGUAGGCUUCGCUUACUAGAAGGAUAGAGUGGUC”, the “apparent Kd” value is, setting by setting: under setting [1], 33.6 nM; under setting [2], 22.8 nM.
With “GCCAUCGUAUGAGGAUAUGGCACCGAACCGGUGCCAGAAGGCAUGUCAAUAGACAUGAGGAUCACCCAUGUGUUAUCGAUGGCA”, the “apparent Kd” value under setting [3] is 147 nM and the “apparent Kd” value under setting [4] was 13.1 nM.
For “UGAUAGGACAGAGGAUAUACGGAUAGGAUCUACUAUCUUCUUCAAAUAACAUGAGGAUCACCCAUGUAGAAGGCUGUCCUAUCU”, the “apparent Kd” value runs as follows: under setting [1], 15 nM; under setting [2], 33 nM.
Taken in the same sequence, the figures for “CUUUCGUGAGGAUAUGAAAAUUCGAUCGUGAGAUCGAGGCUACAGAAGGCACAUGAGGAUCACCCAUGUUCCUC” were 31.5 nM and 320 nM.
As for “AGGAAGGGUGCUCCGGCGGGCCGAGCAGAAGGGUGAUUGGACAUGAGGAUCACCCAUGUAUAAACACAGGAUAUGCAAACGGGU”, the “apparent Kd” value reads like this: under setting [3], 305 nM; under setting [4], 13.1 nM.
Regarding “AUACACACGACAGGAUAUGGAAUGUAAGCUCAGAGACAUGAGGAUCACCCAUGUACCUGUCUUGCCCAGAAGGGUCGCAAAAGA”, the “apparent Kd” value runs as follows: under setting [3], 327 nM; under setting [4], 64.5 nM.
Consider “ACAUACAUUCGAGGAUAUCGGUGAUUAAUUUUACGAGAAGGCGAUAUAAGAUAUAAUAUUUUAGACAUGAGGAUCACCCAUGUA”, for which the “apparent Kd” value by setting is: under setting [3], 25.5 nM; under setting [4], 22.9 nM.
As to “UAUAUAUAGUAAGGAUAUGUAAUUAUUUUAUCAACAGAAGGUACUGACAUGAGGAUCACCCAUGUUUUAGUGUGGGCAUGUAGA”, the “apparent Kd” value by setting is: under setting [1], 87.9 nM; under setting [2], 111 nM.
Turning to “AGGUCACAUGAGGAUCACCCAUGUCAGGAUAUCGUCACUGGAGCUGCGGCUCCAGUGACGAGAAGGGAUAAUUA”, the “apparent Kd” value is, setting by setting: under setting [1], 45.5 nM; under setting [2], 70.5 nM.
On to “UGGAAGGUAUGAGGAUAUGCAUGCGAAACGCAUGCAGAAGGCAUGUCAAUAGACAUGAGGAUCACCCAUGUAUUAUCCUUCCAA”, for which the “apparent Kd” value under setting [3] was 455 nM and the “apparent Kd” value under setting [4] was determined as 41.7 nM.
Take “GUUUUCGCAUGAGGAUAUGCUCGCAUUUCUAGAGCAGAAGGUAUGUCUAUAGACAUGAGGAUCACCCAUGUAUUUAACUUUGAA”: the “apparent Kd” value was determined as 186 nM under setting [3] and 34.4 nM under setting [4].
For “GCAUAUGUCGUCUACAUGAGGAUCACCCAUGUUGAUAAACAUGAGGAUAUUGAUAAGAAUUGUAUCGAGAAGGUAUGUAGGUGC”, the “apparent Kd” value is, setting by setting: under setting [3], 258 nM; under setting [4], 347 nM.
For the sequence “AGACGGAGCAGAGGAUAUACAUGAGGAUCACCCAUGUAAGAUCUCCAGGAAACUGGAGAUCAAAUGUAGAAGGCUGCUCCGUCA”, the “apparent Kd” value under setting [1] came out at 17.8 nM and the “apparent Kd” value under setting [2] was found to be 55.8 nM.
Take “GUGUACAGAGGAUAUACUUGAAUCUAGCGAAGCUAGGUUUGACAUGAGGAUCACCCAUGUAGAAGGCUGUACAC”: the “apparent Kd” value amounted to 15.3 nM under setting [1] and 20.5 nM under setting [2].
Turning to “ACCUCACAUGAGGAUCACCCAUGUCAGGAUAUUCAAACAGGCGAAACUCCGCCUUCUCGAAGAAGGGACAUUAA”, the “apparent Kd” value runs as follows: under setting [1], 15.9 nM; under setting [2], 64.5 nM.
Turning to “AAAACGCGGGAGAAGGCCACUUACCGUUACAUGGACGUGAGAAAUAAAUGGAGGAUAUCCCUACAUGAGGAUCACCCAUGUAAU”, the “apparent Kd” value by setting is: under setting [3], 412 nM; under setting [4], 103 nM.
As for “ACUUGACAUGAGGAUCACCCAUGUCAGGAUAUAGUAGGACAAAUAAAUAAAAGUUCUACUAGAAGGGACUUGGG”, the “apparent Kd” value runs as follows: under setting [1], 25.1 nM; under setting [2], 45.3 nM.
As for “UGGGUUGUUGAGGAUAUCCCGACCGUCUGGUCGGGAGAAGGCAAUACAUGAGGAUCACCCAUGUCACACUUUUC”, the “apparent Kd” value by setting is: under setting [1], 32.2 nM; under setting [2], 66.5 nM.
On to “GGAAAUCAUGUAGGAUAUGCAUGGCGAAGCUACGCAGAAGGACAUGAGGAUCACCCAUGUUCUGGCUACCGGAUACGGUGGCAA”, for which the “apparent Kd” value runs as follows: under setting [1], 20.7 nM; under setting [2], 94.3 nM.
Turning to “GUCUUCAUGACAUGAGGAUCACCCAUGUGUUAUAUUUUUACUAAGGAUAUAUUUUUAAUGUUGAGAUAGAAGGUAGUUUCGGUC”, the “apparent Kd” value under setting [1] amounted to 101 nM and the “apparent Kd” value under setting [2] is 121 nM.
As to “GUUACAUGAGGAUCACCCAUGUAUGUGUGGGAGUAAGUGUCUUAGGAUAUCUAUUAGUUAAAUUAAGAGAAGGAAGAUUGUUGU”, the “apparent Kd” value runs as follows: under setting [3], 119 nM; under setting [4], 127 nM.
Regarding “UAGAUGGGAGGAUAUACGUAGAUGCAGGUUCGUGUGGUUCUACAUGAGGAUCACCCAUGUAGAAGGCCCGUCUU”, the “apparent Kd” value runs as follows: under setting [1], 16.6 nM; under setting [2], 27.5 nM.
Consider “CCGGAAAUGAAGGAUAUAGGAGUCGAUAGACUCCUAGAAGGUCAUACAUGAGGAUCACCCAUGUGUCCUACCGG”, for which the “apparent Kd” value reads like this: under setting [1], 15.8 nM; under setting [2], 34.9 nM.
The matching figures for “UACAUGAGGAUCACCCAUGUUUUGUCGUGUAUGGUAUUUAUCUAGGAUAUCAUUUUAUCUAGUUAUGAGAAGGAGAAUAUUAAU”: 36.6 nM and 29.9 nM.
With “CACCGUUAGCGAGGAUAUCGUACAUGAGGAUCACCCAUGUAAUAAAUGAGAAUUUCGGAUGUAUGCGAGAAGGCGCGAAUCGGC”, the “apparent Kd” value was found to be 52.9 nM under setting [1] and 40.6 nM under setting [2].

What is called apparent Kd is the concentration giving half-maximal binding under the conditions of the assay.

The record behind these values is the EternaBench riboswitch data.
